pIC50: −log10 of the molar value.
Legend:
Rattus norvegicus [1] = assay: The compound was tested ex vivo at a dose of 0.15 mmol/kg for collagen induced platelet aggregation in rat; type: functional
Summary of the method: (§1)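 Male rats (~200 g) or guinea pigs (~300 g), overnight fasted, n=5-10, received compound orally in 1% methylcellulose (5 mL/kg); vehicle-only controls. After 2 h, CO2 kill and vena cava blood into citrate (102 mM rat, 129 mM guinea pig). PRP set to 800000/µL (rat) or 500000/µL (guinea pig). Collagen EC50 (response of 50 mm; max 50 µg/mL) interpolated from a log plot. Dose ratio = treated/control mean EC50; t-test. Pooled PRP sometimes used.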

Cavia porcellus [2] = assay: The compound was tested ex vivo at a dose of 0.15 mmol/kg for collagen induced platelet aggregation in guinea pig; type: functional; summary of the method: as §1
Rattus norvegicus [3] = assay: The compound was tested ex vivo at a dose of 0.15 mmol/kg for ADP induced platelet aggregation in rat
Cavia porcellus [4] = assay: The compound was tested ex vivo at a dose of 0.15 mmol/kg for ADP induced platelet aggregation in guinea pig
Cavia porcellus [5] = assay: The compound was tested ex vivo at a dose of 0.15 mmol/kg for ADP induced platelet aggregation in guinea pig; type: functional
Summary of the method: (§2)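 Fasted male rats (~200 g) or guinea pigs (~300 g), n=5-10, dosed orally (5 mL/kg) in 1% methylcellulose; methylcellulose alone as control. Killed with CO2 after 2 h. Vena cava blood citrated (102 mM rat, 129 mM guinea pig); PRP adjusted to 800000/µL (rat) or 500000/µL (guinea pig). EC25 for first-phase ADP aggregation (max 8 µM) interpolated from two 2-fold-spaced ADP levels. Dose ratio = treated/control mean EC25; Student's t-test. Some groups tested as pooled PRP.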

Cavia porcellus [6] = assay: The compound was tested ex vivo at a dose of 0.02 mmol/kg for collagen induced platelet aggregation in guinea pig; type: functional; summary of the method: as §1
Cavia porcellus [7] = assay: The compound was tested ex vivo at a dose of 0.08 mmol/kg for ADP induced platelet aggregation in guinea pig; type: functional; summary of the method: as §2
Cavia porcellus [8] = assay: The compound was tested ex vivo at a dose of 0.08 mmol/kg for collagen induced platelet aggregation in guinea pig; type: functional; summary of the method: as §1
Cavia porcellus [9] = assay: The compound was tested ex vivo at a dose of 0.04 mmol/kg for ADP induced platelet aggregation in guinea pig; type: functional; summary of the method: as §2
Homo sapiens = species on record: Homo sapiens; assay: In vitro inhibitory activity against human platelet aggregation in the presence of collagen; type: functional
Summary of the method: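 Aggregation measured photometrically in human citrated PRP (350000 platelets/µL, stirred at 1100 rpm). Compound or saline preincubated 3 min at 37 °C. Collagen at a just-maximal level chosen for each sample (typically 0.7-1.4 µg/mL). Maximum increase in light transmission measured. IC50 = concentration giving 50% inhibition.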

Rattus norvegicus [10] = assay: The compound was tested ex vivo at a dose of 0.08 mmol/kg for ADP induced platelet aggregation in rat; type: functional; summary of the method: as §2
Rattus norvegicus [11] = assay: The compound was tested ex vivo at a dose of 0.04 mmol/kg for ADP induced platelet aggregation in rat; type: functional; summary of the method: as §2
Rattus norvegicus [12] = assay: The compound was tested ex vivo at a dose of 0.04 mmol/kg for collagen induced platelet aggregation in rat; type: functional; summary of the method: as §1
Rattus norvegicus [13] = assay: The compound was tested ex vivo at a dose of 0.08 mmol/kg for collagen induced platelet aggregation in rat; type: functional; summary of the method: as §1
Rattus norvegicus [14] = assay: The compound was tested ex vivo at a dose of 0.15 mmol/kg for collagen induced platelet aggregation in rat
Cavia porcellus [15] = assay: The compound was tested ex vivo at a dose of 0.04 mmol/kg for ADP induced platelet aggregation in guinea pig

Row | collagen EC50 dose ratio (treated/control) (Cavia porcellus [2]) | pIC50 (Homo sapiens) | SMILES | Activity (Rattus norvegicus [1]) | Activity (Rattus norvegicus [3]) | Activity (Cavia porcellus [4]) | Activity (Cavia porcellus [5]) | Activity (Cavia porcellus [6]) | Activity (Cavia porcellus [7]) | Activity (Cavia porcellus [8]) | Activity (Cavia porcellus [9]) | Activity (Rattus norvegicus [10]) | Activity (Rattus norvegicus [11]) | Activity (Rattus norvegicus [12]) | Activity (Cavia porcellus [2]) | Activity (Rattus norvegicus [13]) | Activity (Rattus norvegicus [14]) | Activity (Cavia porcellus [15])
1 | >47 |  | CCN(CC)CCn1sc2cc(OC)c(OC)cc2c1=O | 1.5 | 2.2 | 1.1 |  |  |  |  |  |  |  |  |  |  |  | 
2 |  | 3.06 | O=C1C(CC[S+]([O-])c2ccccc2)C(=O)N(c2ccccc2)N1c1ccccc1 (stereo not drawn) [SULFINPYRAZONE] | 1.1 |  |  | 1.1 | 2.9 | 1.6 | 6.2 | 1.1 | 1.2 | 1 | 1.3 | 3.2 | 1.8 | 1.2 | 1.1
